In ChEMBL document CHEMBL1275435, “A naturally occurring proline-to-alanine amino acid change in Fks1p in Candida parapsilosis, Candida orthopsilosis, and Candida metapsilosis accounts for reduced echinocandin susceptibility” (Antimicrob Agents Chemother, 2008):
In brackets after ≈: the same amount, converted by molar mass. *1 amine or outer side, *2 acyl side, *3 side chain or, on linkers, in order; H or OH if unused. Where a SMILES comes first, the peptide text is derived from it. Bridges are numbered along the chain shown (N, C = ends). [ ]: non-standard residue; d: D form. The star is where a group is joined. pTerphenylCO(4''-OnC5H11) = CCCCCOc1ccc(-c2ccc(-c3ccc(C(=O)*)cc3)cc2)cc1; Orn(4R-OH,5R-OH) = O=C([C@H](C[C@@H](O)[C@@H](O)N[*:3])N[*:1])[*:2]; hTyr(3S-OH,4S-OH) = N[C@H](C(=O)O)[C@H](O)[C@@H](O)c1ccc(O)cc1; Pro(3S-OH,4S-Me) = C[C@H]1CN[C@H](C(=O)O)[C@H]1O; Hyp = O=C(O)[C@@H]1C[C@@H](O)CN1

Columns and labels:
Candida parapsilosis [1] = assay: Antifungal activity against Candida parapsilosis ATCC 22019 by CLSI method; type: functional; conditions: Lodderomyces parapsilosis
Candida metapsilosis [2] = assay: Antifungal activity against Candida metapsilosis 960161 by CLSI method; type: functional; conditions: Lodderomyces metapsilosis
Saccharomyces cerevisiae [3] = assay: Antifungal activity against FKS1 deficient Saccharomyces cerevisiae BY4742 by CLSI method; type: functional
Candida orthopsilosis [4] = assay: Antifungal activity against Candida orthopsilosis H10 by CLSI method; type: functional; conditions: Lodderomyces orthopsilosis
[5] = Inhibition of Candida glabrata ATCC 90030 glucan synthase assessed as [3H]UDPG incorporation; parameters: species or system Nakaseomyces glabratus
How it was run: (§1)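 Cells were grown with vigorous shaking at 30°C to early stationary phase in YPD. Membrane GS was partially purified by product entrapment, using 10-fold more cells for low-activity strains. The polymerization assay was started by adding GS, with drug serially diluted from 0.01 to 10,000 ng/ml. Reactions ran 60 min at 25°C and were stopped on ice. IC50 came from sigmoidal variable-slope fits, as arithmetic means ± SD of three repetitions on three days.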

Candida albicans [6] = assay: Antifungal activity against Candida albicans M122 by CLSI method; type: functional
[7] = Inhibition of Candida albicans Sc5314 glucan synthase assessed as [3H]UDPG incorporation; how it was run: as §1
[8] = Inhibition of Candida metapsilosis 960161 glucan synthase assessed as [3H]UDPG incorporation; how it was run: as §1
Nakaseomyces glabratus [9] = assay: Antifungal activity against Candida glabrata ATCC 90030 by CLSI method; type: functional
Candida parapsilosis [10] = assay: Antifungal activity against Candida parapsilosis H4 by CLSI method; type: functional; conditions: Lodderomyces parapsilosis
[11] = Inhibition of Saccharomyces cerevisiae BY4742 glucan synthase assessed as [3H]UDPG incorporation; how it was run: as §1
Candida albicans [12] = assay: Antifungal activity against Candida albicans ATCC 36082 by CLSI method; type: functional
[13] = Inhibition of Candida parapsilosis ATCC 22019 glucan synthase by assessed as [3H]UDPG incorporation; how it was run: as §1
Candida albicans [14] = assay: Antifungal activity against Candida albicans ATCC 90028 by CLSI method; type: functional
Candida albicans [15] = assay: Antifungal activity against Candida albicans Sc5314 by CLSI method; type: functional
[16] = Inhibition of Candida orthopsilosis 981224 glucan synthase assessed as [3H]UDPG incorporation; how it was run: as §1
[17] = Inhibition of Candida albicans ATCC 90028 glucan synthase assessed as [3H]UDPG incorporation; how it was run: as §1
Saccharomyces cerevisiae [18] = assay: Antifungal activity against Saccharomyces cerevisiae BY4742 by CLSI method; type: functional
[19] = Inhibition of Candida albicans ATCC 36082 glucan synthase assessed as [3H]UDPG incorporation; how it was run: as §1
[20] = Inhibition of Candida metapsilosis am-2006-0113 glucan synthase assessed as [3H]UDPG incorporation; how it was run: as §1
Candida parapsilosis [21] = assay: Antifungal activity against Candida parapsilosis H5 by CLSI method; type: functional; conditions: Lodderomyces parapsilosis
[22] = Inhibition of Candida glabrata T51916 glucan synthase assessed as [3H]UDPG incorporation; parameters: species or system Nakaseomyces glabratus; how it was run: as §1
Nakaseomyces glabratus [23] = assay: Antifungal activity against Candida glabrata T51916 by CLSI method; type: functional
[24] = Inhibition of Candida orthopsilosis H10 glucan synthase assessed as [3H]UDPG incorporation; how it was run: as §1
[25] = Inhibition of Saccharomyces cerevisiae BY4742-FKS1P649A mutant glucan synthase assessed as [3H]UDPG incorporation; how it was run: as §1
[26] = Inhibition of Candida parapsilosis H5 glucan synthase assessed as [3H]UDPG incorporation; how it was run: as §1
Saccharomyces cerevisiae [27] = assay: Antifungal activity against Saccharomyces cerevisiae BY4742-FKS1P649A mutant by CLSI method; type: functional
How it was run: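 Broth microdilution following CLSI M27-A2, run in YPD broth (1% yeast extract, 2% Bacto peptone, 2% dextrose). MICs are geometric means of at least three repetitions on three separate days.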

Candida orthopsilosis [28] = assay: Antifungal activity against Candida orthopsilosis 981224 by CLSI method; type: functional; conditions: Lodderomyces orthopsilosis
[29] = Inhibition of Candida parapsilosis H4 glucan synthase assessed as [3H]UDPG incorporation; how it was run: as §1
Candida metapsilosis [30] = assay: Antifungal activity against Candida metapsilosis am-2006-0113 by CLSI method; type: functional; conditions: Lodderomyces metapsilosis
[31] = Inhibition of Candida albicans M122 glucan synthase assessed as [3H]UDPG incorporation; how it was run: as §1

Compound: CCCCCOc1ccc(-c2ccc(-c3ccc(C(=O)N[C@H]4C[C@@H](O)[C@@H](O)NC(=O)[C@@H]5[C@@H](O)[C@@H](C)CN5C(=O)[C@H]([C@@H](C)O)NC(=O)[C@H]([C@H](O)[C@@H](O)c5ccc(O)cc5)NC(=O)[C@@H]5C[C@@H](O)CN5C(=O)[C@H]([C@@H](C)O)NC4=O)cc3)cc2)cc1 [ANIDULAFUNGIN] ({pTerphenylCO(4''-OnC5H11)}-[Orn(4R-OH,5R-OH)]T[Hyp][hTyr(3S-OH,4S-OH)]T[Pro(3S-OH,4S-Me)]; lactam 1-C)
- MIC (Candida parapsilosis [1]): 1.1 µg/mL (≈ 0.965 µM)
- MIC (Candida metapsilosis [2]): 0.79 µg/mL (≈ 0.693 µM)
- MIC (Saccharomyces cerevisiae [3]): 0.015 µg/mL (≈ 0.0132 µM)
- MIC (Candida orthopsilosis [4]): 0.79 µg/mL (≈ 0.693 µM)
- IC50 [5]: 0.00377 µg/mL (≈ 0.00331 µM)
- MIC (Candida albicans [6]): 0.15 µg/mL (≈ 0.132 µM)
- IC50 [7]: 0.00089 µg/mL (≈ 0.000781 µM)
- Ki [7]: 0.00133 µg/mL (≈ 0.00117 µM)
- IC50 [8]: 0.1333 µg/mL (≈ 0.117 µM)
- Ki [8]: 0.129 µg/mL (≈ 0.113 µM)
- MIC (Nakaseomyces glabratus [9]): 0.05 µg/mL (≈ 0.0438 µM)
- MIC (Candida parapsilosis [10]): 2.24 µg/mL (≈ 1.96 µM)
- IC50 [11]: 0.10737 µg/mL (≈ 0.0942 µM)
- Ki [11]: 0.06895 µg/mL (≈ 0.0605 µM)
- MIC (Candida albicans [12]): 0.02 µg/mL (≈ 0.0175 µM)
- IC50 [13]: 0.44203 µg/mL (≈ 0.388 µM)
- Ki [13]: 0.6395 µg/mL (≈ 0.561 µM)
- MIC (Candida albicans [14]): 0.02 µg/mL (≈ 0.0175 µM)
- MIC (Candida albicans [15]): 0.08 µg/mL (≈ 0.0702 µM)
- IC50 [16]: 0.1419 µg/mL (≈ 0.124 µM)
- Ki [16]: 0.0465 µg/mL (≈ 0.0408 µM)
- IC50 [17]: 0.00163 µg/mL (≈ 0.00143 µM)
- Ki [17]: 0.00143 µg/mL (≈ 0.00125 µM)
- MIC (Saccharomyces cerevisiae [18]): 0.03 µg/mL (≈ 0.0263 µM)
- IC50 [19]: 0.00183 µg/mL (≈ 0.0016 µM)
- Ki [19]: 0.00063 µg/mL (≈ 0.000553 µM)
- IC50 [20]: 0.1264 µg/mL (≈ 0.111 µM)
- Ki [20]: 0.0414 µg/mL (≈ 0.0363 µM)
- MIC (Candida parapsilosis [21]): 1.59 µg/mL (≈ 1.39 µM)
- IC50 [22]: 0.20686 µg/mL (≈ 0.181 µM)
- Ki [22]: 0.712 µg/mL (≈ 0.624 µM)
- MIC (Nakaseomyces glabratus [23]): 1.59 µg/mL (≈ 1.39 µM)
- IC50 [24]: 0.16317 µg/mL (≈ 0.143 µM)
- Ki [24]: 0.111 µg/mL (≈ 0.0973 µM)
- IC50 [25]: 1.663 µg/mL (≈ 1.46 µM)
- Ki [25]: 2.374 µg/mL (≈ 2.08 µM)
- IC50 [26]: 0.23707 µg/mL (≈ 0.208 µM)
- Ki [26]: 0.43167 µg/mL (≈ 0.379 µM)
- MIC (Saccharomyces cerevisiae [27]): 0.5 µg/mL (≈ 0.438 µM)
- MIC (Candida orthopsilosis [28]): 1.26 µg/mL (≈ 1.11 µM)
- IC50 [29]: 0.11012 µg/mL (≈ 0.0966 µM)
- Ki [29]: 0.3685 µg/mL (≈ 0.323 µM)
- MIC (Candida metapsilosis [30]): 0.63 µg/mL (≈ 0.553 µM)
- IC50 [31]: 0.53013 µg/mL (≈ 0.465 µM)
- Ki [31]: 0.646 µg/mL (≈ 0.567 µM)
